In ChEMBL document CHEMBL4828746, “Design, synthesis and evaluation of heteroaryldihydropyrimidine analogues bearing spiro ring as hepatitis B virus capsid protein inhibitors” (Eur J Med Chem, 2021) one finds Activity, EC50 and EC90 data, which are given here for 30 molecules.

In test [1] the target is Core antigen (Hepatitis B virus) (UniProt Q03732). Description: Inhibition of capsid protein in HBV infected in human HepDES19 cells assessed as inhibition of viral replication by measuring plus polarity DNA level at 20 uM incubated for 3 days by strand preferential qPCR analysis relative to control. The arrangement: scale not given: the % may be the effect or the level left. The settings on record: time 3.0 day. Format: cell-based. In a few lines: (§1)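 HepDES19 cells (HepG2 line carrying a tetracycline-repressible HBV genotype D genome) seeded at 4 x 10^4/well without tetracycline. Lysates treated with micrococcal nuclease, then protease. Plus- or minus-strand DNA quantified by strand-preferential qPCR as % of DMSO control. Each compound screened at two concentrations only: 20 and 5 μM, or 10 and 3 μM.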
Sequence of Core antigen (Hepatitis B virus) (Q03732 as listed by the source): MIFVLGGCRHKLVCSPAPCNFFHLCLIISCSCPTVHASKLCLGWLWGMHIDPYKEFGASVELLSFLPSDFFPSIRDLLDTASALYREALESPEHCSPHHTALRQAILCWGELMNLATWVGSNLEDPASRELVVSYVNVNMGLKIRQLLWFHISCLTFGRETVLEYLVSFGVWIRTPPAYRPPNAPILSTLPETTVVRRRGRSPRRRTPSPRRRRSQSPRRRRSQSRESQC
For orientation: In qPCR the cycle at which signal appears reflects the starting amount.

The target is the same in test [2]. The test can be described thus: Inhibition of capsid protein in HBV infected in human HepDES19 cells assessed as inhibition of viral replication by measuring minus polarity DNA level at 20 uM incubated for 3 days by strand preferential qPCR analysis relative to control. In kind it is cell-based. On the set-up: scale not given: the % may be the effect or the level left. Particulars: time 3.0 day. In a few lines:
(§2)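 HepDES19 cells (HepG2 line carrying a tetracycline-repressible HBV genotype D genome) seeded at 4 x 10^4/well without tetracycline. Compound added 48 h after induction in 1% DMSO, then 3 days at 37°C, 5% CO2. Lysates treated with micrococcal nuclease, then protease. Plus- or minus-strand DNA quantified by strand-preferential qPCR as % of DMSO control. Each compound screened at two concentrations only: 20 and 5 μM, or 10 and 3 μM.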

For test [3] the target is unchanged. The test can be described thus: Inhibition of capsid protein in HBV infected in human HepDES19 cells assessed as inhibition of viral replication by measuring minus polarity DNA level at 3 uM incubated for 3 days by strand preferential qPCR analysis relative to control. On the set-up: scale not given: the % may be the effect or the level left. Particulars: time 3.0 day.

Test [4] has the same target. Description: Inhibition of capsid protein in HBV infected in human HepDES19 cells assessed as inhibition of viral replication by measuring minus polarity DNA level at 5 uM incubated for 3 days by strand preferential qPCR analysis relative to control. Format: cell-based. On the set-up: scale not given: the % may be the effect or the level left. The settings on record: time 3.0 day. Put shortly: as §1

Test [5] shares this target. Description: Inhibition of capsid protein in HBV infected in human HepDES19 cells assessed as inhibition of viral replication by measuring plus polarity DNA level at 3 uM incubated for 3 days by strand preferential qPCR analysis relative to control. On the set-up: scale not given: the % may be the effect or the level left. The settings on record: time 3.0 day.
In test [6] the test system is Hepatitis B virus. The test can be described thus: Antiviral activity against HBV infected in human HepG2.2.15 cells assessed as inhibition of viral replication incubated for 8 days by southern blotting analysis. In kind it is functional, organism-based. Particulars: HepG2.2.15, 192 h.
The target of test [7] is Core antigen (Hepatitis B virus) (UniProt Q03732). Description: Inhibition of capsid protein in HBV infected in human HepDES19 cells assessed as inhibition of viral replication by measuring plus polarity DNA level at 10 uM incubated for 3 days by strand preferential qPCR analysis relative to control. The settings on record: time 3.0 day. On the set-up: scale not given: the % may be the effect or the level left. In kind it is cell-based. In a few lines:
as §2

For test [8] the target is unchanged. Description: Inhibition of capsid protein in HBV infected in human HepDES19 cells assessed as inhibition of viral replication by measuring plus polarity DNA level at 3 uM incubated for 3 days by strand preferential qPCR analysis relative to control. The arrangement: scale not given: the % may be the effect or the level left. In kind it is cell-based. The settings on record: time 3.0 day. Put shortly: as §2

For test [9] the target is unchanged. The test can be described thus: Inhibition of capsid protein in HBV infected in human HepDES19 cells assessed as inhibition of viral replication by measuring minus polarity DNA level at 10 uM incubated for 3 days by strand preferential qPCR analysis relative to control. Format: cell-based. The arrangement: scale not given: the % may be the effect or the level left. Particulars: time 3.0 day. In a few lines:
as §2

Test [10] has the same target. Description: Inhibition of capsid protein in HBV infected in human HepDES19 cells assessed as inhibition of viral replication by measuring minus polarity DNA level at 3 uM incubated for 3 days by strand preferential qPCR analysis relative to control. Format: cell-based. The arrangement: scale not given: the % may be the effect or the level left. The settings on record: time 3.0 day. Put shortly:
as §2

The subject of test [11] is Hepatitis B virus. Description: Antiviral activity against HBV infected in human HepG2.2.15 cells assessed as inhibition of viral replication in presence of 50% human serum albumin. In kind it is functional.

Each structure is given as a SMILES string.

A word on the EC50: it is the concentration that produces a half-maximal response. By EC90 is commonly meant the concentration needed for an effect of 90%.

`CCOC(=O)C1=C(CN2CC3(CNC3)C2)NC(c2nccs2)=NC1c1ccc(F)cc1Br` (stereo unspecified): the Activity was 87.4% in test [1], 94.8% in [2] and 85.9% in test [3].

Take `CCOC(=O)C1=C(CN2CCC3(CC2)CNC(=O)C3)NC(c2nccs2)=NC1c1ccc(F)cc1Br` (stereo unspecified): the Activity in test [1] turned out to be 2.4%; in test [2] it was 2.7%; in [4], 4%; in [5], 3.4%.

With `CCOC(=O)C1=C(CN2CCC3(CNC3)C2)NC(c2nccs2)=NC1c1ccc(F)cc1Br` (stereo unspecified), the values for the Activity in test [1], in test [2] and in test [3] were 82.2%, 88.8% and 84.5%, respectively.

`Nc1ccn([C@@H]2CS[C@H](CO)O2)c(=O)n1` [LAMIVUDINE]: the Activity in test [1] was 4%; in test [2], 11.8%; in test [5], 23.9%; in test [3], 79.1%. Also, the 50% effective concentration (EC50) in [6] worked out at 0.325 µM.

Take `CCOC(=O)C1=C(CN2CCC3(CNC(=O)C3)C2)NC(c2nccs2)=NC1c1ccc(F)cc1Br` (stereo unspecified): the Activity came to 3% in [1], 2.5% in test [2], 2.3% in test [4] and 2.8% in [5].

Take `CCOC(=O)C1=C(CN2CCC3(CCNCC3)C2)NC(c2nccs2)=NC1c1ccc(F)cc1Br` (stereo unspecified): the Activity in test [1] was 88.4%; in [2], 86.4%; in test [3] it was 69.9%.

For `CCOC(=O)C1=C(CN2CCC3(CCNC3)CC2)NC(c2nccs2)=NC1c1ccc(F)cc1Br` (stereo unspecified), the Activity in test [1] was 105%; in [2], 99.6%; in test [3], 72.5%.

As to `CCOC(=O)C1=C(CN2CCC3(CCNC3=O)CC2)NC(c2nccs2)=NC1c1ccc(F)cc1Br` (stereo unspecified), the Activity amounted to 18.3% in test [1], 37.8% in [2] and 44.1% in test [4].

Take `CCOC(=O)C1=C(CN2CCC3(CCNC3)C2=O)NC(c2nccs2)=NC1c1ccc(F)cc1Br` (stereo unspecified): the values for the Activity in test [1] and in test [2] were 109% and 81.4%, respectively.

On to `CCOC(=O)C1=C(CN2CCC3(CC2)CN(C(=O)OC(C)(C)C)C3)NC(c2nccs2)=NC1c1ccc(F)cc1Br` (stereo unspecified), for which the Activity in [7] stood at 60.9%; in [8], 87.7%; in test [9], 60.2%; in test [10], 83.7%.

Take `CCOC(=O)C1=C(CN2CCC3(CC2)CC(NC(=O)OC(C)(C)C)C3)NC(c2nccs2)=NC1c1ccc(F)cc1Br` (stereo unspecified): the Activity in test [1] was 111%; in test [2] it was 117%; in test [3], 97.2%.

On to `CCOC(=O)C1=C(CN2CCC3(CCN(C(=O)OC(C)(C)C)C3)C2=O)NC(c2nccs2)=NC1c1ccc(F)cc1Br` (stereo unspecified), for which the Activity in [1] was 0.8%; in [2], 0.8%; in test [4] it was 2.9%; in test [5], 3.3%.

As to `CCOC(=O)C1=C(CN2CC3(CCN(C(=O)OC(C)(C)C)C3)CC2=O)NC(c2nccs2)=NC1c1ccc(F)cc1Br` (stereo unspecified), the Activity worked out at 1.8% in test [1], 1.3% in test [2], 2.9% in test [4] and 2.7% in test [5].

As to `CCOC(=O)C1=C(CN2CCC3(CC2)CC(N)C3)NC(c2nccs2)=NC1c1ccc(F)cc1Br` (stereo unspecified), the Activity in test [1] worked out at 114%; in test [2], 105%; in test [3], 69.9%.

As for `CCOC(=O)C1=C(CN2CCC3(CCNCC3)CC2)NC(c2nccs2)=NC1c1ccc(F)cc1Br` (stereo unspecified), the Activity is 106% in [1], 97.7% in test [2] and 67.1% in [3].

On to `CCOC(=O)C1=C(CN2CCC3(C2)CN(C(=O)OC(C)(C)C)C3)NC(c2nccs2)=NC1c1ccc(F)cc1Br` (stereo unspecified), for which the Activity was 54.7% in test [1], 56.5% in test [2] and 85.3% in test [3].

In the case of `CCOC(=O)C1=C(CN2CCOCC2)NC(c2nccs2)=N[C@H]1c1ccc(F)cc1Br`, in test [2], the Activity stood at 22.6%. Moreover, in [6], the EC50 came to 0.012 µM. In [11], the EC90 came out at 0.0557 mg/L.

Take `CCOC(=O)C1=C(CN2CC3(CNC3)CC2=O)NC(c2nccs2)=NC1c1ccc(F)cc1Br` (stereo unspecified): the Activity was 108% in test [1] and 85.3% in test [2].

Consider `CCOC(=O)C1=C(CN2CCC3(CC(=O)N(Cc4ccccc4)C3=O)C2)NC(c2nccs2)=NC1c1ccc(F)cc1Br` (stereo unspecified), for which the Activity in [1] was determined as 2%; in test [2] it was 2.2%; in [4] it was 2.8%; in [5], 3%.

Consider `CCOC(=O)C1=C(CN2CC3(C2)CN(C(=O)OC(C)(C)C)C3)NC(c2nccs2)=NC1c1ccc(F)cc1Br` (stereo unspecified), for which the values for the Activity in test [1], in test [2] and in test [3] were 105%, 96.5% and 85.7%, respectively.

As to `CCOC(=O)C1=C(CN2CCC3(CC2)CCN(C(=O)OC(C)(C)C)C3)NC(c2nccs2)=NC1c1ccc(F)cc1Br` (stereo unspecified), the Activity in [7] came to 92.5%; in test [8] it was 85.3%; in test [9], 76.1%; in test [10], 85%.

`CCOC(=O)C1=C(CN2CCC3(CC2)CCN(C(=O)OC(C)(C)C)CC3)NC(c2nccs2)=NC1c1ccc(F)cc1Br` (stereo unspecified): the Activity in test [7] is 91.1%; in [8] it was 93%; in [9], 110%; in [10], 74.5%.

On to `CCOC(=O)C1=C(CN2CC3(CC2=O)CN(C(=O)OC(C)(C)C)C3)NC(c2nccs2)=NC1c1ccc(F)cc1Br` (stereo unspecified), for which the Activity in test [1] was found to be 3.5%; in [2], 1.8%; in [4], 2.5%; in test [5], 2.4%.

With `CCOC(=O)C1=C(CN2CCC3(CC2)CNC3)NC(c2nccs2)=NC1c1ccc(F)cc1Br` (stereo unspecified), the Activity was 113% in test [1], 93.4% in test [2] and 70.8% in test [3].

In the case of `CCOC(=O)C1=C(CN2CCC3(CC2)OCCO3)NC(c2nccs2)=NC1c1ccc(F)cc1Br` (stereo unspecified), the Activity worked out at 3.4% in [1], 3.4% in test [2], 3.1% in test [4] and 3.8% in test [5].

For the molecule `CCOC(=O)C1=C(CN2CCC3(CCN(C(=O)OC(C)(C)C)C3)C2)NC(c2nccs2)=NC1c1ccc(F)cc1Br` (stereo unspecified), the Activity in [1] worked out at 16.8%; in test [2], 28.8%; in test [3], 67.1%.

On to `CCOC(=O)C1=C(CN2CC3(CCNC3)CC2=O)NC(c2nccs2)=NC1c1ccc(F)cc1Br` (stereo unspecified), for which the Activity in [1] amounted to 120%; in [2] it was 68.9%.

On to `CCOC(=O)C1=C(CN2CCC3(CC2)CNC3=O)NC(c2nccs2)=NC1c1ccc(F)cc1Br` (stereo unspecified), for which the Activity in [1] was found to be 2.4%; in [2], 2.5%; in [4] it was 3.4%; in [5], 2.7%.

With `CCOC(=O)C1=C(CN2CCC3(CC2)CC(=O)NC3=O)NC(c2nccs2)=NC1c1ccc(F)cc1Br` (stereo unspecified), the Activity in test [1] is 22.4%; in [2], 34.8%; in [4] it was 21.1%; in test [5] it was 18.9%.

In the case of `CCOC(=O)C1=C(CN2CCC3(CCN(C(=O)OC(C)(C)C)CC3)C2)NC(c2nccs2)=NC1c1ccc(F)cc1Br` (stereo unspecified), the Activity worked out at 102% in test [1], 87% in [2] and 80.1% in [3].
